Measurements as given in ChEMBL document CHEMBL4145570, “Structures and Biological Evaluation of Monoterpenoid Glycosides from the Roots of Paeonia lactiflora” (J Nat Prod, 2018).
pIC50: −log10 of the molar value. Calls of active or inactive are those of the source. No cut-off for these calls is given here.

Columns and labels:
RAW264.7 [1] = test: Antiinflammatory activity in mouse RAW264.7 cells assessed as inhibition of LPS-induced NO production at 80 uM relative to control; type: functional
RAW264.7 [2] = test: Antiinflammatory activity in mouse RAW264.7 cells assessed as inhibition of LPS-induced NO production at 60 uM relative to control; type: functional
RAW264.7 [3] = test: Antiinflammatory activity in mouse RAW264.7 cells assessed as inhibition of LPS-induced NO production at 40 uM relative to control; type: functional
RAW264.7 [4] = test: Antiinflammatory activity in mouse RAW264.7 cells assessed as inhibition of LPS-induced NO production at 20 uM relative to control; type: functional
RAW264.7 [5] = test: Antiinflammatory activity in mouse RAW264.7 cells assessed as inhibition of LPS-induced NO production at 10 uM relative to control; type: functional
RAW264.7 [6] = test: Antiinflammatory activity in mouse RAW264.7 cells assessed as inhibition of LPS-induced NO production; type: functional, cell-based
Method in brief: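 NO release measured in LPS-stimulated RAW264.7 macrophages alongside an unstimulated control group; IC50 derived; dexamethasone as positive control.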

RAW264.7 [7] = test: Cytotoxicity against mouse RAW264.7 cells up to 100 uM; type: cell-based
Method in brief: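 Viability assessed in LPS-stimulated RAW264.7 macrophages during the NO-production assay, at concentrations up to 100 μM.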

HCT-8 = test: Cytotoxicity against human HCT8 cells assessed as decrease in cell viability at 10 uM after 24 hrs by MTT assay; type: functional, cell-based
A2780 = test: Cytotoxicity against human A2780 cells assessed as decrease in cell viability at 10 uM after 24 hrs by MTT assay; type: functional, cell-based
BGC-823 = test: Cytotoxicity against human BGC823 cells assessed as decrease in cell viability at 10 uM after 24 hrs by MTT assay; type: functional, cell-based
Bel-7402 = test: Cytotoxicity against human Bel7402 cells assessed as decrease in cell viability at 10 uM after 24 hrs by MTT assay; type: functional, cell-based
A549 = test: Cytotoxicity against human A549 cells assessed as decrease in cell viability at 10 uM after 24 hrs by MTT assay; type: functional, cell-based
Peritoneal macrophage = test: Inhibition of LPS-induced TNFalpha secretion in C57BL6J mouse peritoneal macrophages at 10 uM after 24 hrs; type: functional, cell-based
[8] = biological target: T1, Tyrosine-protein phosphatase non-receptor type 1 (Homo sapiens) (UniProt P18031); test: Inhibition of PTP1B (unknown origin) at 10 uM
T1 sequence (whole entry): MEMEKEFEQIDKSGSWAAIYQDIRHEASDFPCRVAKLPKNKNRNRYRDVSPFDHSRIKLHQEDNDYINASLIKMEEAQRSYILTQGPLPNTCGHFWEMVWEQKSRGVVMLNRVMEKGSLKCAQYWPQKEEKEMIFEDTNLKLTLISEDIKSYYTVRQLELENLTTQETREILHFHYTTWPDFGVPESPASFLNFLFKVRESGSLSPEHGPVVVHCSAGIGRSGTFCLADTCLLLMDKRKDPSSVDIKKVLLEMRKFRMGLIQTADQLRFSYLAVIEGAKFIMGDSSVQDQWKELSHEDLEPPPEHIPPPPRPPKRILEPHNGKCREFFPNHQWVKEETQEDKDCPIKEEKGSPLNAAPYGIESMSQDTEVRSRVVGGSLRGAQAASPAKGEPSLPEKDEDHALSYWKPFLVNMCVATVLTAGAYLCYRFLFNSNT

HepG2 = test: Protection against acetaminophen-induced cell injury in human HepG2 cells at 10 uM after 24 hrs by MTT assay; type: functional, cell-based

Row | SMILES | inhibition at 80 µM (RAW264.7 [1]) | inhibition at 60 µM (RAW264.7 [2]) | inhibition at 40 µM (RAW264.7 [3]) | inhibition at 20 µM (RAW264.7 [4]) | inhibition at 10 µM (RAW264.7 [5]) | pIC50 (RAW264.7 [6]) | Activity (RAW264.7 [7]) | Activity (HCT-8) | Activity (A2780) | Activity (BGC-823) | Activity (Bel-7402) | Activity (A549) | inhibition (Peritoneal macrophage) | inhibition [8] | Activity (HepG2)
1 | C[C@]1(C(=O)OC[C@H]2O[C@@H](O[C@]34CC5C3(COC(=O)c3ccccc3)[C@H]3O[C@]5(O)C[C@]4(C)O3)[C@H](O)[C@@H](O)[C@@H]2O)[C@@H]2CC[C@H](CO)[C@H]1C2 | 44.6% | 29.3% | 25.8% | 22.8% | 16.5% | < 4.00 | Non-Toxic | inactive | inactive | inactive | inactive | inactive | inactive | inactive | inactive
2 | CC(C)c1ccc(CO[C@@H]2O[C@H](CO[C@@H]3O[C@@H](C)[C@H](O)[C@@H](O)[C@H]3O)[C@@H](O)[C@H](O)[C@H]2O)cc1 | 52.4% | 38.7% | 31.1% | 23.6% | 22.2% | 4.01 | Non-Toxic | inactive | inactive | inactive | inactive | inactive | inactive | inactive | inactive
3 | CC12C(=O)O[C@@]3(C)C[C@@H](O)[C@H]1C[C@]23O[C@@H]1O[C@H](COC(=O)c2ccccc2)[C@@H](O)[C@H](O)[C@H]1O | 39.4% | 34.8% | 28.2% | 24.4% | 19.1% | < 4.00 | Non-Toxic | inactive | inactive | inactive | inactive | inactive | inactive | inactive | inactive
4 | CC(C)=CCC/C(C)=C/C(=O)O[C@@H]1O[C@H](CO[C@@H]2O[C@@H](C)[C@H](O)[C@@H](O)[C@H]2O)[C@@H](O)[C@H](O)[C@H]1O | 41% | 33.4% | 29.2% | 21.4% | 21.4% | < 4.00 | Non-Toxic | inactive | inactive | inactive | inactive | inactive | inactive | inactive | inactive
5 | CC1(C)[C@@H]2C[C@H]1[C@@H](O)C[C@@H]2C(=O)OC[C@H]1O[C@@H](O[C@]23CC4C2(COC(=O)c2ccccc2)[C@H]2O[C@]4(O)C[C@]3(C)O2)[C@H](O)[C@@H](O)[C@@H]1O | 40.8% | 38.7% | 27.5% | 23.3% | 8.58% | < 4.00 | Non-Toxic | inactive | inactive | inactive | inactive | inactive | inactive | inactive | inactive
6 | CC1=CC(=O)[C@H]2C[C@]1(O[C@@H]1O[C@H](COC(=O)c3ccccc3)[C@@H](O)[C@H](O)[C@H]1O)C2(C)CO (stereo partly specified) | 45% | 31.9% | 18.3% | 16.2% | 12.8% | < 4.00 | Non-Toxic | inactive | inactive | inactive | inactive | inactive | inactive | inactive | inactive
7 | C=C[C@@](C)(O)CC/C=C(\C)C(=O)OC[C@H]1O[C@@H](O[C@]23CC4C2(COC(=O)c2ccccc2)[C@H]2O[C@]4(O)C[C@]3(C)O2)[C@H](O)[C@@H](O)[C@@H]1O | 41.3% | 38.1% | 28.1% | 22.6% | 9.85% | < 4.00 | Non-Toxic | inactive | inactive | inactive | inactive | inactive | inactive | inactive | inactive
8 | C[C@]12CC(=O)[C@H]3C[C@@]1(O[C@@H]1O[C@H](CO)[C@@H](O)[C@H](O)[C@H]1O)O[C@@H](O2)[C@H]3COC(=O)c1ccccc1 | 61% | 49.9% | 34.9% | 29.6% | 28% | 4.22 | Non-Toxic | inactive | inactive | inactive | inactive | inactive | inactive | inactive | inactive
9 | CC1=CC(=O)[C@H]2C[C@@]1(O[C@@H]1O[C@H](CO)[C@@H](O)[C@H](O)[C@H]1O)C2(C)COC(=O)c1ccccc1 (stereo partly specified) | 61.7% | 45.9% | 26% | 19.3% | 25.7% | 4.19 | Non-Toxic | inactive | inactive | inactive | inactive | inactive | inactive | inactive | inactive
10 | C[C@]1(C(=O)OC[C@H]2O[C@@H](O[C@]34CC5C3(COC(=O)c3ccccc3)[C@H]3O[C@]5(O)C[C@]4(C)O3)[C@H](O)[C@@H](O)[C@@H]2O)[C@@H]2CC[C@@H](CO)[C@H]1C2 | 40.7% | 39.5% | 22.1% | 20.9% | 19.7% | < 4.00 | Non-Toxic | inactive | inactive | inactive | inactive | inactive | inactive | inactive | inactive
11 | C[C@@H]1C[C@H]2[C@@H]3CCC4=CC(=O)C=C[C@]4(C)[C@@]3(F)[C@@H](O)C[C@]2(C)[C@@]1(O)C(=O)CO [DEXAMETHASONE] |  |  |  |  |  | 5.08 |  |  |  |  |  |  |  |  | 
